Bioassay records from PubChem.
The list is not random: actives were taken first. Their share in the collection is about 2.9%.
TCR-CD3 inh – inhibitors of human TCR-CD3 interaction; inhibition, % at 9.4 µM; TAMRA-labeled TCR probe fluorescence, biochemical; 0.37% of 360,000 active; in the data active = inhibition above about 19%;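 also: recombinant mutant TCR 2C K166C tagged with TAMRA read by polarization; 0% = receptor in buffer alone and 100% = receptor with positive control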
mABHD4 FP – inhibits mouse alpha/beta hydrolase domain 4; inhibition, % at 8.92 µM; purified mABHD4, FP-Rh probe fluorescence polarization; Q8VD66; 0.54% of 370,000 active;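 active = inhibition exceeding the mean over every tested compound plus 3 SD, cut at about 30% in these data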;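 also: 0% = plate median of compound wells and 100% = S159A mutant with DMSO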
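Assay system: wild-type mouse ABHD4 protein; compound: single nominal dose of 8.92 µM, 0.89% DMSO final; schedule: 45 min + 60 min at 25 °C; measured by: FP readout, ex 525 nm / em 598 nm; evaluation: % inhibition of FP-Rh probe binding versus controls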
SIAE inh – inhibitors of human sialic acid acetylesterase SIAE. SIAE FP-Rh probe binding, fluorescence polarization. inhibition, % at 9.66 µM. AID 1053197. 0.69% of 370,000 active. Q9HAT2;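 active = inhibition above a cutoff: mean of compounds within the control limits plus 3 SD of those, cut at about 17% in these data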;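 also: 0% = plate median of compound wells and 100% = probe without SIAE protein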
PAD4 FP inh – inhibitors of human PAD4. Q9UM07. recombinant PAD4, RCA probe fluorescence polarization. inhibition, % at 6.36 µM. 0.41% of 330,000 active;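 active = percent inhibition above a cutoff equal to the mean of all tested compounds plus 3 SD, cut at about 15% in these data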;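 also: 0% = PAD4 with RCA probe and DMSO and 100% = probe without PAD4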
HTRA1 inhibitor – blocks human HTRA1 serine peptidase | Q92743 | recombinant HTRA1, FP-rhodamine activity-based probe, fluorescence polarization | inhibition, % at 5.96 µM | 0.5% of 340,000 active | AID 504803; in the data active = inhibition above about 36%;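 also: 0% = enzyme with DMSO and 100% = wells lacking enzyme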
PRMT1 FP inh – inhibitors of human PRMT1 | 1.3% of 370,000 active | inhibition, % at 2.79 µM | Q99873 | recombinant PRMT1, activity-based probe fluorescence polarization;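 active = inhibition above about 21% made by adding two undisclosed values, limit read from the data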
Target sequence (Q99873 whole entry, looked up): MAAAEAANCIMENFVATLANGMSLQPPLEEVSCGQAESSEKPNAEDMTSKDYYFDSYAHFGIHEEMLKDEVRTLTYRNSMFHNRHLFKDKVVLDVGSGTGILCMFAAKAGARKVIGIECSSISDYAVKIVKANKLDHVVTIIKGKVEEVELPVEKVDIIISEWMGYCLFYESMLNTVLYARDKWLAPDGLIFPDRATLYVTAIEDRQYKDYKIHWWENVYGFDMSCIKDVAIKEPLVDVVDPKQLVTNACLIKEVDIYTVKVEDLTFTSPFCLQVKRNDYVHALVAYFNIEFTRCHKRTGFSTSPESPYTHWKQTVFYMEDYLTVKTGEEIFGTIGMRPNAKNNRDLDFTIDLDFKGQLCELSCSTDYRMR
SIAE inh conf – confirmation of human SIAE inhibitors. shares compounds with SIAE inh. SIAE FP-Rh activity-based probe, fluorescence polarization. inhibition, % at 9.66 µM. 13% of 2,300 active;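 active = mean inhibition of the replicates above the hit cutoff set in the primary screen, cut at about 17% in these data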;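 also: 0% = SIAE with DMSO and probe and 100% = probe without SIAE; inhibitors lower polarization as more probe stays unbound to SIAE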
* marks the source's active call; other numbers are inactive results; · = no result given.

SMILES	TCR-CD3 inh	mABHD4 FP	SIAE inh	PAD4 FP inh	HTRA1 inhibitor	PRMT1 FP inh	SIAE inh conf
O=c1c2cc3cc(Cl)ccc3nc2ncn1CCc1c[nH]c2ccccc12	·	-5.8	-27.2	·	·	-3.3	·
COc1cc(/C=C2/CC/C(=C/c3ccc(O)c(OC)c3)C2=O)ccc1O	-7.3	12.1	0.3	-4.3	-6.3	16.8	·
O=C(Nc1ccccc1)Nc1nnc([C@@H]2C[C@H](O)[C@@H](CO)O2)s1	-5.2	4.9	47.0*	·	·	4.5	0.4
CC(=O)Nc1ccc(NC(=O)c2cc(S(=O)(=O)N3CCCCC3)ccc2N2CCOCC2)cc1	3.5	-3.0	-7.4	·	2.4	-1.5	·
CCOC(=O)/C=C(\C)Sc1cc(O)c2ccccc2c1O	-7.8	33.8*	18.4*	·	20.4	83.9*	-1.0
Nc1ccc(C(=O)O)cc1S(=O)(=O)O	-5.6	1.6	24.7*	-6.7	2.0	0.9	-3.1
COc1ccccc1Nc1ccc(NC(=O)c2cccc([N+](=O)[O-])c2C)cc1	-5.3	4.8	17.7*	-3.4	19.9	15.5	5.4
O=C1C=C(c2ccccc2)C[C@@H](c2ccc(Cl)cc2)C1	4.4	-11.8	25.7*	-3.8	-40.6	0.5	0.5
COc1ccc2oc(=O)c(C(=O)NCc3ccc(F)cc3)cc2c1	-5.2	0.8	62.2*	-3.2	1.9	0.8	1.9
CCOc1ccc(NC(=O)CN(C)C(=O)c2c(C)nn(-c3ccccc3)c2Cl)cc1OCC	-0.9	3.4	18.8*	4.0	-0.2	-0.9	0.5
CCOc1ccc(Oc2c(Cl)cnn(Cc3cccc4ccccc34)c2=O)cc1	·	-1.8	2.1	·	·	2.1	·
Cc1c(N=Cc2cccnc2)c(=O)n(-c2ccccc2)n1C	-0.7	5.2	21.1*	-0.1	1.7	-0.9	2.9
CC(=O)N1CCc2cc(S(=O)(=O)NC3CCN(C(=O)OCc4ccccc4)CC3)ccc21	·	0.9	-0.2	·	·	-2.2	·
COC(=O)[C@]12C[C@H](CC(=O)NCCCCc3ccccc3)C(=O)N(CCC3=CCCCC3)C1=C[C@H](COCc1ccccc1)O[C@@H]2C	9.6	3.0	-1.8	·	·	-1.6	·
O=C(c1ccncc1)N1CC[C@H]2[C@H](CCCN2Cc2ccccc2)C1	·	-0.7	2.5	·	·	-1.6	·
COc1cc(/C=C/C(=O)c2ccc(NS(=O)(=O)c3ccc(C)cc3)cc2)cc(OC)c1O	-11.4	-8.4	77.9*	-7.5	5.6	7.0	-33.4
Clc1ccc(Nc2nc(C3CC3)cs2)cc1	2.1	1.9	20.5*	-1.3	3.3	3.7	2.7
CCOC(=O)Cc1nnc(NC(=O)CSc2nnc3c4ccccc4n(C(C)C)c3n2)s1	3.8	2.7	0.8	1.8	-9.9	-0.8	·
COc1ccc(NC(=S)N/N=C2\CC(C)(C)Oc3ccc(O)cc32)cc1	7.9	6.7	34.6*	3.1	9.6	6.2	28.3*
NC(=O)c1ccc(NC(=O)c2cc(S(=O)(=O)N3CCCCC3)ccc2N2CCOCC2)cc1	-0.5	5.2	21.2*	-4.8	-2.9	2.8	-3.4
C[C@H]1CN(S(=O)(=O)C(C)(C)C)[C@@H](CCO)/C1=C\c1ccccc1	-10.2	-2.7	1.4	·	·	0.8	·
Nn1c(SCC(=O)Nc2ccc(S(=O)(=O)N3CCCC3)cc2)nnc1C(F)(F)F	-3.8	-3.4	17.2*	-1.2	-2.0	0.9	-6.3
COCC(=O)N1CCC(C(=O)NCC2COc3ccccc3O2)CC1 (centres undefined)	·	5.8	0.5	·	·	3.3	·
COC(=O)c1ccc(-n2c(CCC(=O)O)ccc2-c2ccccc2)cc1	·	·	·	-4.9	-9.9	·	·
CC(=O)Nc1ccc(C(/C=C/c2ccccc2)Cc2ccccc2)cc1 (centres undefined)	·	-32.5	-10.1	·	·	0.4	·
CCc1nc(C)cn1S(=O)(=O)c1cc(C)c(OC)c(C)c1C	5.3	3.9	36.7*	2.2	-0.6	0.5	-1.9
NC(=S)Nc1cccc2cccnc12	6.1	-4.0	2.5	-1.3	-1.3	1.7	·
